Screening results (PubChem)
Jurkat NFkB inh: inhibitors of the PMA/ionomycin-induced NF-kB reporter in Jurkat cells. 0.53% of 330,000 active. PMA/ionomycin-induced NF-kB luciferase reporter, luminescence. inhibition, % at 4 µM; in the data active means inhibition above about 50%
Gli-Sufu block: Gli-Sufu pathway antagonism; Sufu-KO-LIGHT fibroblasts, Gli luciferase reporter luminescence; inhibition, % at 5 µM; 0.74% of 340,000 active;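 active means inhibition above about 55%, limit read from the data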;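 further: 0% = DMSO-treated cells and 100% = wells with medium but no cells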
GalR3 antag: blocks the human galanin receptor 3; O60755; HEK293 GalR3-CNG cAMP membrane potential fluorescence; galR3 body fused to GalR1 C-terminus; AID 651719; inhibition, % at 3 µM; 0.44% of 360,000 active;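 active means inhibition above the screen-wide average plus 3 SD, cut at about 13% in these data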;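 further: forskolin and galanin both at EC90 stimulate the cells; cAMP rise reported by CNG channel membrane potential dye signal; 0% = forskolin plus galanin with DMSO and 100% = forskolin alone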
Target sequence (O60755 1-299 limits assumed): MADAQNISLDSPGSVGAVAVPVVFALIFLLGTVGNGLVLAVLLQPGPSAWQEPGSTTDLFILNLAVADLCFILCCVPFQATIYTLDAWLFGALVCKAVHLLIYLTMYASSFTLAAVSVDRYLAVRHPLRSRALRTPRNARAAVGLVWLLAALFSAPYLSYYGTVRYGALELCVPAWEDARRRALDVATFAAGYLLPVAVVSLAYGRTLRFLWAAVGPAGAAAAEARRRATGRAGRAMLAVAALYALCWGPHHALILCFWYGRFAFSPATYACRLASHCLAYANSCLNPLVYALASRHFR
NR2E3 ag-1: activates human NR2E3 receptor. Q9Y5X4. CHO-S Gal4-NCOR/VP16-NR2E3 two-hybrid, luciferase. 0.35% of 360,000 active. inhibition of corepressor binding, % at 3.98 µM;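 active means inhibition above the mean of all tested compounds plus 3 SD, cut at about 70% in these data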;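 further: 0% = DMSO with NR2E3 transfected cells and 100% = cells lacking NR2E3 construct; higher means lower luciferase signal from less NR2E3 corepressor binding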
Target sequence (Q9Y5X4 whole entry, looked up, the tested form may be a part): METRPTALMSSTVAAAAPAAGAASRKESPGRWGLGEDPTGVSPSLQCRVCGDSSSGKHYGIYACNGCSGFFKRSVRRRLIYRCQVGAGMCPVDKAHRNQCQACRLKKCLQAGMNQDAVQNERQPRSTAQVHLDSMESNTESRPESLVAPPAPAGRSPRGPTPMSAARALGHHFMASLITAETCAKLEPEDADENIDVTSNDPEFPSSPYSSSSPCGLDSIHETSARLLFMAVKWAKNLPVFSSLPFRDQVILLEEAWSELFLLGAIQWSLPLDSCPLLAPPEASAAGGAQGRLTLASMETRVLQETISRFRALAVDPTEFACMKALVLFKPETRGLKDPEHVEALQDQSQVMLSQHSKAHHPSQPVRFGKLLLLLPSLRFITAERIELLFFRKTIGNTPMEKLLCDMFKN
697 NFkB inh: inhibitors of the PMA/ionomycin-induced NF-kB reporter in 697 B cells | AID 435022 | 0.33% of 330,000 active | 697 B-cell NF-kB luciferase reporter, 16 h | inhibition, % at 4 µM; in the data active means inhibition above about 35%
NR2E3 ag-2: agonists of human nuclear receptor NR2E3; inhibition of corepressor binding, % at 4.78 µM; 0.12% of 320,000 active; AID 2300; GST-NR2E3/biotin-RetCOR TR-FRET, 1536-well; Q9Y5X4;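 active means percent inhibition above the cutoff of mean plus 3 SD of all tested compounds, set per screening campaign, cut at about 20% in these data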;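 further: 0% = DMSO wells and 100% = biotin wells as full block of FRET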
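System: GST-tagged NR2E3 plus biotinylated RetCOR corepressor; Amount: 1.35 nM GST-tagged NR2E3 final; Dosing: single nominal compound dose of 4.8 µM; Schedule: 5 h incubation at 4 °C; Technique: TR-FRET with europium anti-GST and streptavidin-D2, 340 nm excitation; Controls: biotin wells as high control, 0.6% DMSO wells as low control.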
NR2E3 ag conf: confirmation of human NR2E3 agonists. shares compounds with NR2E3 ag-1. CHO-S mammalian two-hybrid NR2E3-NCOR, luciferase luminescence. inhibition, % at 3.98 µM. 51% of 2,300 active. AID 624378;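 active means average inhibition above a cutoff equal to the mean inhibition of all tested compounds plus one SD, cut at about 70% in these data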;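 further: 0% = DMSO in NR2E3 cells and 100% = DMSO in cells lacking NR2E3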
VP16 counter: GAL4-VP16 reporter inhibition in NR2E3 agonist counterscreen. inhibition, % at 3.98 µM. shares compounds with NR2E3 ag-1. CHO-S GAL4-VP16 luciferase reporter, luminescence. 29% of 2,300 active;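 active means mean inhibition above a cutoff equal to the average over all tested compounds plus one standard deviation, cut at about 70% in these data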;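 further: luciferase from a UAS reporter driven by GAL4-VP16 transactivation; 0% = DMSO with VP16-transfected cells and 100% = DMSO with cells lacking VP16; higher means less reporter light so more repression of VP16 activity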
* marks the source's active call; other numbers are inactive results; · = not tested or not shown. Most compounds without a hit are left out; they make up all but 1.8% or so of the library.

SMILES | Jurkat NFkB inh | Gli-Sufu block | GalR3 antag | NR2E3 ag-1 | 697 NFkB inh | NR2E3 ag-2 | NR2E3 ag conf | VP16 counter
CNc1nc2c(-c3ccc(Cl)cc3)nnn2c2ccccc12 | -34 | -2 | -5 | 9 | -21 | 0 | · | ·
CC(C)Cc1ccc(C(C)C(=O)Nc2ccccc2O)cc1 (stereo not drawn) | 44 | 38 | -1 | 83* | -14 | 2 | 94* | 82*
O=S(=O)(Nc1cc(Cl)ccc1-n1cncn1)c1cc(Br)ccc1Br | 7 | 22 | -5 | 92* | -5 | 0 | 99* | 85*
CS(=O)(=O)N1CCc2cc(S(=O)(=O)Nc3ccc4oc5c(c4c3)CCCC5)ccc21 | 16 | 13 | -7 | 62 | -11 | 0 | 79* | 68
CC(=O)Nc1ccc(S(=O)(=O)N2CCN=C2SCc2ccc([N+](=O)[O-])cc2)cc1 | 30 | 28 | -3 | 50 | -56 | 0 | 79* | 49
COCc1[nH]nc2c1C(c1ccc(C)cc1)N(c1ccc(OC)cc1)C2=O (stereo not drawn) | · | · | -7 | · | · | · | · | ·
COc1ccc(CNC(=O)C(=O)c2cn(CC(=O)N3CCOCC3)c3ccccc23)cc1 | -8 | -9 | -7 | -21 | -8 | 1 | · | ·
O=C(CCCC(=O)c1ccccc1)NCCc1ccccc1 | 6 | 9 | -12 | 8 | 14 | 0 | · | ·
CC(C)CC(N)c1csc(NC(=O)Nc2ccccc2C(C)(C)C)n1 (stereo not drawn) | · | · | -8 | -5 | · | · | · | ·
Cc1nc2ccccc2c2oc(C(=O)NCc3ccc4c(c3)OCO4)cc12 | 10 | 7 | · | 70 | -38 | -2 | 54 | 56
O=c1[nH]c(-c2ccccc2)nnc1-c1ccccc1 | -15 | -34 | -5 | -55 | -31 | 0 | · | ·
CC1=C(O)c2ccccc2C(=O)C1=O | · | · | -6 | 53 | · | · | 85* | 49
O=C(NCC1CCN(Cc2ccc(F)cc2)CC1)C1CCCN(c2ncnc3c2nc2n3CCCCC2)C1 (stereo not drawn) | 20 | 6 | -5 | 9 | -14 | -2 | · | ·
O=C(N[C@H](C(=O)N1CCC[C@H]1C(=O)NC1CCCC1)c1ccccc1)c1ccc(Cl)c(Cl)c1 | · | · | -8 | · | · | · | · | ·
CC1CCCC/C1=N\NC(=S)NCCc1ccccc1 (stereo not drawn) | -2 | 9 | -5 | 50 | -32 | -1 | -7 | -5
Cc1c(/C(O)=C2/C(=O)C(=O)N(Cc3cccnc3)C2c2ccccn2)cnn1-c1ccccc1 (stereo not drawn) | -7 | 36 | -6 | 83* | -6 | 2 | 30 | 48
Cc1ccc(CNC(=O)c2cc3c(C)nc4ccccc4c3o2)cc1 | 9 | 30 | · | 86* | -13 | -1 | 93* | 78*
CC(C)c1ccc(-c2csc(NC(=O)c3cccs3)c2C(=O)O)cc1 | -7 | 18 | -3 | 49 | -13 | 0 | 94* | 16
Cc1ccc(OCCNS(=O)(=O)c2ccc(N3CCCC3=O)cc2)cc1 | 0 | -25 | -6 | 61 | -15 | 2 | 86* | 72*
O=c1c2ccccc2oc2cc(C#CC3(O)CCCCC3)ccc12 | -85 | 36 | 2 | 70 | -160 | 2 | 59 | 16
COc1cc(NC(=O)Cc2nn(C)c(=O)c3ccccc23)cc(OC)c1 | 12 | 24 | 5 | 14 | -17 | 1 | · | ·
CCOc1ccc(CCNC(=O)C2CCN(S(=O)(=O)N3CCC(C)CC3)CC2)cc1OCC | 8 | -10 | -9 | 8 | 1 | 1 | · | ·
Cc1ccccc1C(=O)N1CCN(c2ccc(NC(=O)CSc3ccc(Cl)cc3)cc2)CC1 | 2 | -3 | -6 | 57 | -62 | 1 | 59 | 66
Cc1ccc2nc(Cl)c(C3CC(c4cccs4)=NN3S(C)(=O)=O)cc2c1 (stereo not drawn) | 7 | -2 | -2 | -21 | 5 | -1 | · | ·
CCOC(=O)C1CCCN(C(=O)CCc2nnc(-c3ccc(C(C)=O)s3)o2)C1 (stereo not drawn) | -97 | -45 | 2 | -126 | -134 | 3 | · | ·
SMILES | Jurkat NFkB inh | Gli-Sufu block | GalR3 antag | NR2E3 ag-1 | 697 NFkB inh | NR2E3 ag-2 | NR2E3 ag conf | VP16 counter
O=C(C=P(c1ccccc1)(c1ccccc1)c1ccccc1)c1ccccc1-c1ccccc1C(=O)C=P(c1ccccc1)(c1ccccc1)c1ccccc1 | · | 86* | 33* | 98* | · | · | 100* | 87*
Cc1ccc(C)c(N2CCN(S(=O)(=O)c3csc(C(N)=O)c3)CC2)c1 | -1 | -6 | -8 | 61 | -41 | 1 | 17 | 39
OC(c1ccc(Cl)c(F)c1)c1ncc(-c2cccc(F)c2)[nH]1 (stereo not drawn) | · | · | -5 | 73* | · | · | 66 | 47
Cc1[nH]c2ccccc2c1C(=O)c1c(N)[nH]c(C(=O)c2ccccc2)c1-c1ccc(Cl)cc1 | · | · | -9 | · | · | · | · | ·
CCC(=O)Nc1c(C(=O)Nc2ccc3c(c2)OCCO3)oc2ccccc12 | -92 | -91 | 6 | -25 | -70 | 1 | · | ·
C=CCn1c(O)c(N=NC(=S)Nc2cccc(OC)c2)c2ccccc21 | -3 | 45 | -13 | 77* | -8 | -1 | 31 | 35
CN(C)c1ccc(CNc2ncnc3sccc23)cc1 | 5 | 63* | 0 | 99* | -25 | 0 | 93* | 70
Cc1c(C#N)c2ncn(Cc3ccccn3)c(=O)c2n1-c1ccccc1 | 6 | -2 | -3 | 11 | -6 | -1 | · | ·
Cc1cccc(NC(=O)CSc2nc3ccccc3c(=O)n2C)c1C | · | · | -5 | 81* | · | · | 91* | 80*
Clc1ccccc1C(c1ccccc1)(c1ccccc1)n1ccnc1 | -1 | 12 | 1 | 60 | 8 | -28 | 70 | 54
CC(=O)N1CCc2c(sc(NC(=O)c3ccc([N+](=O)[O-])o3)c2C#N)C1 | · | 10 | -2 | 61 | · | · | 48 | 28
Cc1cc(N2CCCCC2)n2nc(C)c(-c3ccccc3)c2n1 | -17 | -13 | -3 | -59 | -24 | 3 | · | ·
Cc1ccc(CS(=O)(=O)c2ncc(Cl)c(C(=O)Nc3nnc(C(C)C)s3)n2)cc1 | 22 | 32 | -1 | 57 | -50 | -2 | 57 | 14
O=C1C(=O)N(c2nccs2)C(c2ccccc2F)/C1=C(\O)c1ccc2c(c1)OCCO2 (stereo not drawn) | -5 | 11 | 2 | 93* | 19 | 12 | 92* | 64
NCc1ccc(OCCCN2CCC(C(O)(C3=CCCC3)c3ccccc3)CC2)cc1 (stereo not drawn) | · | · | -5 | · | · | · | · | ·
